Screens as filed in PubChem.
Most compounds without a hit are left out; they make up all but 1.8% or so of the library.
HTRA1 inhibitor = blocks human HTRA1 serine peptidase. recombinant HTRA1, FP-rhodamine activity-based probe, fluorescence polarization. inhibition, % at 5.96 µM. Q92743. hit rate 0.5% among 340,000; in the data active = inhibition above about 36%
ABHD4 inh = inhibitors of mouse ABHD4 | hit rate 0.54% among 370,000 | purified mABHD4, FP-Rh probe fluorescence polarization | inhibition, % at 8.92 µM;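 active = inhibition exceeding the mean over every tested compound plus 3 SD, cut at about 30% in these data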
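Assay system: wild-type mouse ABHD4 protein; compound: single nominal dose of 8.92 µM, 0.89% DMSO final; schedule: 45 min + 60 min at 25 °C; measured by: FP readout, ex 525 nm / em 598 nm; evaluation: % inhibition of FP-Rh probe binding versus controls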
SIAE inh = inhibitors of human sialic acid acetylesterase SIAE. inhibition, % at 9.66 µM. SIAE FP-Rh probe binding, fluorescence polarization. hit rate 0.69% among 370,000. Q9HAT2;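 active = inhibition above a cutoff: mean of compounds within the control limits plus 3 SD of those, cut at about 17% in these data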
Target sequence (Q9HAT2 whole entry, looked up): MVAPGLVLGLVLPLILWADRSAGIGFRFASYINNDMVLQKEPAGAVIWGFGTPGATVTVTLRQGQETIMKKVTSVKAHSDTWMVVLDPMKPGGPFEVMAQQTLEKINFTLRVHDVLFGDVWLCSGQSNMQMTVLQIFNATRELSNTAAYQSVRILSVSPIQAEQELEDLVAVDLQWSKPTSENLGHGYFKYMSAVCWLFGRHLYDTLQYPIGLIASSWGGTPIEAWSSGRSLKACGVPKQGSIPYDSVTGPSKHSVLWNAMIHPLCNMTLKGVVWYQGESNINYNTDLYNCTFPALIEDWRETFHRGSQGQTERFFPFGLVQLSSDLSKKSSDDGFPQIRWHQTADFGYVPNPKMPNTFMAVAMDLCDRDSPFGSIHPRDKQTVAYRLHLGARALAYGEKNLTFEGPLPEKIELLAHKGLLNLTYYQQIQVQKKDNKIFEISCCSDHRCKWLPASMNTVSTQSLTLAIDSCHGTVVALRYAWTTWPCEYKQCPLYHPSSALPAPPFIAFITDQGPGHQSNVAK
ARNT-TACC3 inh = disrupts binding between human ARNT and TACC3 | AlphaScreen His-ARNT PAS-B/GST-TACC3 binding, luminescence; TACC3 fragment carries E629A point mutation | inhibition, % at 9.99 µM | hit rate 0.66% among 390,000 | AID 623870;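 active = mean inhibition of replicates at least 50% and at least half of replicates each reaching 50%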
TCR-CD3 inh = blocks the human TCR-CD3 interaction; TAMRA-labeled TCR probe fluorescence, biochemical; inhibition, % at 9.4 µM; hit rate 0.37% among 360,000;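 also: recombinant mutant TCR 2C K166C tagged with TAMRA read by polarization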
HTRA1 inh conf = HTRA1 (human) inhibition, confirmation; shares compounds with HTRA1 inhibitor; recombinant HTRA1, FP-rhodamine activity-based probe, fluorescence polarization; inhibition, % at 5.96 µM; hit rate 66% among 1,600; AID 540248;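 active = mean inhibition over three repeats above a set limit taken from the earlier primary screen, cut at about 37% in these data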;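 also: inhibitors block probe binding so polarization drops and inhibition rises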
ARNT Alpha ctr-1 = counter-screen for ARNT/TACC3 inhibitors: AlphaScreen artifacts | shares compounds with ARNT-TACC3 inh | His-ARNT PASB-GST AlphaScreen artifact counter-screen, luminescence | AC50, µM (series often up to 68 µM) | hit rate 50% among 1,200 | AID 651705;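 active = every separate test run was called active for a drop in luminescence, with AC50 within twice the top valid dose, actives reach about 71 µM in these data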
ARNT Alpha ctr-2 = produces AlphaScreen artifacts in ARNT-TACC3 counter-screen. Dual-tagged His-ARNT PASB-GST AlphaScreen artifact counter-screen. hit rate 70% among 45. AID 720564. AC50, µM. shares compounds with ARNT-TACC3 inh;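 active = luminescence drop, with half-maximal potency fitted within twice the sample's top valid dose, cut at about 70 µM in these data; inactive = the rest, including signal moving the wrong way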
BSA probe FL = interferes with TAMRA-BSA probe, flagging TCR-CD3 hits; shares compounds with TCR-CD3 inh; TAMRA-labeled BSA probe fluorescence counterscreen; inhibition, % at 9.4 µM; hit rate 10% among 1,200; AID 652035; in the data active = inhibition above about 23%
TCR-CD3 conf = TCR-CD3 interaction inhibition, confirmation | shares compounds with TCR-CD3 inh | TAMRA-labeled TCR probe fluorescence binding assay | inhibition, % at 9.4 µM | hit rate 48% among 1,200 | AID 652036
ABHD4 confirm = confirmation of mouse ABHD4 inhibitors. AID 720658. inhibition, % at 8.92 µM. shares compounds with ABHD4 inh. hit rate 55% among 1,800. purified mABHD4, FP-Rh probe fluorescence polarization;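 active = mean inhibition across replicates above the hit cutoff set in the primary screen, cut at about 30% in these data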
SIAE confirm = human SIAE inhibition, confirmation | shares compounds with SIAE inh | SIAE FP-Rh activity-based probe, fluorescence polarization | inhibition, % at 9.66 µM | hit rate 13% among 2,300;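 active = mean inhibition of the replicates above the hit cutoff set in the primary screen, cut at about 17% in these data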;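 also: inhibitors lower polarization as more probe stays unbound to SIAE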
Hits are given with their value; . = inactive; / = not tested or not shown; + = active, no number. Rule as the data show it, unless noted: active = inhibition above about 19%; inactive = the rest.

SMILES | HTRA1 inhibitor | ABHD4 inh | SIAE inh | ARNT-TACC3 inh | TCR-CD3 inh | HTRA1 inh conf | others
CCn1nc(-c2cccnc2)nc2c(=O)n(C)c(=O)nc1-2 | / | / | / | / | / | / | ARNT Alpha ctr-2=.
COC(=O)[C@H]1[C@H](CO)[C@H]2Cn3c(ccc(-c4ccccc4)c3=O)[C@@H]1N2CC1CC1 | / | / | / | . | / | /
COC(=O)[C@@H]1[C@@H](CO)[C@@H]2Cn3c(ccc(/C=C/c4ccccc4)c3=O)[C@H]1N2C(=O)C1CC1 | / | / | / | . | / | /
Cc1ccccc1-c1ccc([C@H]2[C@H]3CN(C(=O)Cc4ccccn4)CCCCN3[C@H]2CO)cc1 | / | / | / | . | / | /
CCC(C)/C=C(C)/C=C/C1=CC2=C(Cl)C(=O)C(C)(OC(C)=O)C(=O)C2=CO1 (stereo unspecified) | 44.0 | / | / | 48.9 | / | 68.1
Clc1cccc(CNCCc2c[nH]c3ccccc23)c1 | . | . | . | 51.6 | . | / | ARNT Alpha ctr-1=.
O=C(Cc1ccccc1)N1C[C@H]2[C@@H](c3ccccc31)[C@H](CO)N2Cc1ccccc1 | / | / | / | . | / | /
Oc1cccc2cccnc12 | / | . | . | / | . | /
COc1ccc2c(c1O)-c1c(OC)c(OC)cc3c1[C@H](C2)N(C)CC3 | . | . | . | . | . | /
CC(C)(C)c1ccc(O)c(N=Cc2c(O)ccc3ccccc23)c1 | 50.0 | . | . | . | . | 62.6
COC(=O)[C@@H]1[C@@H](CO)[C@@H]2Cn3c(ccc(-c4cncnc4)c3=O)[C@H]1N2S(=O)(=O)c1ccccc1C | / | / | / | . | / | /
NC(N)=N/N=C/c1ccc(N(c2ccccc2)c2ccccc2)cc1 | 45.5 | 42.4 | 21.7 | . | . | 59.7 | ABHD4 confirm=71.0;SIAE confirm=36.0
Cc1cc(OC(=O)c2ccco2)c2c3c(c(=O)oc2c1)CCCC3 | 41.9 | . | . | . | . | .
COC(=O)[C@H]1[C@H](CO)[C@H]2Cn3c(cccc3=O)[C@@H]1N2CCc1ccccc1 | / | / | / | . | / | /
O=C(O)[C@H]1[C@H](CO)[C@H]2Cn3c(ccc(-c4ccc(F)cc4)c3=O)[C@@H]1N2CC1CCCCC1 | / | / | / | . | / | /
CCN(CC)c1ccc(N=Cc2c(O)n(-c3cc(OC)ccc3OC)c(=O)[nH]c2=O)cc1 | 45.7 | 65.3 | 24.6 | . | . | . | ABHD4 confirm=.;SIAE confirm=.
N#CC1(c2ccccc2)CCN(Cc2ccc(O)c3ncccc23)CC1 | / | / | / | / | / | / | ARNT Alpha ctr-1=5.91µM
OCCNc1c2c(nc3ccccc13)CCCC2 | . | . | . | . | . | /
FC(F)(F)c1ccc(CNCCc2c[nH]c3ccccc23)cc1 | . | . | . | . | . | /
C=Cn1ccnc1P(=S)(c1nccn1C=C)c1nccn1C=C | 40.6 | . | . | . | . | 42.8
CC1Oc2cc3c(-c4c(O)cc(O)c5c(O)c6c(cc45)OC(C)C(C)C6=O)c(O)cc(O)c3c(O)c2C(=O)C1C (stereo unspecified) | 66.4 | / | / | 79.7 | / | 80.6
COC(=O)[C@@H]1[C@@H](CO)[C@@H]2Cn3c(ccc(-c4ccc(F)cc4)c3=O)[C@H]1N2C(=O)c1ccccc1F | / | / | / | . | / | /
Oc1ccc(CN2CCC3CCCCC3C2)c2cccnc12 (stereo unspecified) | / | / | / | / | / | / | ARNT Alpha ctr-1=3.29µM
O=C(O)[C@H]1[C@H](CO)[C@H]2Cn3c(ccc(C4=CCCC4)c3=O)[C@@H]1N2C(=O)Cc1ccccn1 | / | / | / | . | / | /
O=C(O)[C@H]1[C@H](CO)[C@H]2Cn3c(ccc(-c4ccccc4)c3=O)[C@@H]1N2C(=O)C1CCCCC1 | / | / | / | . | / | /
SMILES | HTRA1 inhibitor | ABHD4 inh | SIAE inh | ARNT-TACC3 inh | TCR-CD3 inh | HTRA1 inh conf | others
CCN(CC)c1ccc(N=Cc2c(O)n(Cc3ccco3)c(=O)[nH]c2=O)cc1 | 41.8 | 45.4 | . | . | . | . | ABHD4 confirm=.
CCN(CCCl)c1cc(CN(C)C)cc(NC(=O)c2ccc(C(=O)Nc3cc(CN(C)C)cc(N(CC)CCCl)c3)cc2)c1 | . | . | . | 53.8 | . | / | ARNT Alpha ctr-1=4.28µM
Cc1ccccc1S(=O)(=O)N1[C@@H]2c3ccc(-c4cccnc4)c(=O)n3C[C@H]1[C@H](CO)[C@H]2C(=O)O | / | / | / | . | / | /
OC[C@@H]1[C@@H]2c3ccccc3NC[C@@H]2N1Cc1cccnc1 | / | / | / | . | / | /
C[n+]1c2ccccc2nc2ccc(NCCO)cc21 | 85.8 | 96.9 | 60.4 | . | 195.8 | 86.5 | BSA probe FL=176.9;TCR-CD3 conf=138.8;ABHD4 confirm=62.5;SIAE confirm=67.6
CC1CN(c2ccc([N+](=O)[O-])c3cccnc23)CC(C)N1 (stereo unspecified) | . | . | . | 59.4 | . | / | ARNT Alpha ctr-1=.
CN(C)C1C(=O)C(C(N)=O)=C(O)C2(O)C(=O)C3=C(O)c4c(O)cccc4C(C)(O)C3C(O)C12 (stereo unspecified) | 56.3 | 67.2 | . | . | 25.0 | . | BSA probe FL=.;TCR-CD3 conf=.;ABHD4 confirm=.
COc1ccc(-n2c(/C=C/c3ccc(O)c(O)c3)nc3ccccc3c2=O)cc1 | 65.7 | . | . | . | . | 62.9
COC(=O)[C@H]1[C@H](CO)[C@H]2Cn3c(ccc(-c4ccccc4F)c3=O)[C@@H]1N2Cc1ccncc1 | / | / | / | . | / | /
COc1ccc(OC)c(N2C(=O)NC(=O)/C(=C/c3ccc([N+](=O)[O-])s3)C2=O)c1 | 48.2 | . | . | . | . | 43.2
Cc1cc(OC(=O)c2cccs2)c2c3c(c(=O)oc2c1)CCCC3 | . | . | . | . | . | /
CCCN1CCc2cccc3c2[C@H]1Cc1ccc(O)c(O)c1-3 | 77.3 | / | / | . | / | 65.6
COc1cc(/C=C2\C(=O)NC(=O)N(c3ccccc3)C2=O)c([N+](=O)[O-])cc1OC | . | . | . | . | . | /
CNc1ccc2nc3ccccc3[n+](C)c2c1 | 114.9 | 118.6 | 108.0 | 67.5 | + | 101.4 | BSA probe FL=+;TCR-CD3 conf=184.2;ABHD4 confirm=101.3;SIAE confirm=113.3
c1ccc(Nc2ccc(Nc3ccccc3)cc2)cc1 | 55.9 | . | . | / | . | 42.6
COC(=O)[C@@H]1[C@@H](CO)[C@@H]2Cn3c(cccc3=O)[C@H]1N2C(=O)C1CCCC1 | / | / | / | . | / | /
N#CC1(c2ccccc2)CCN(C2CC(=O)N(c3cccc(F)c3)C2=O)CC1 (stereo unspecified) | . | . | . | . | . | /
O=C(Cc1ccccn1)N1CCCCN2[C@H](CO)[C@H](c3ccc(-c4ccccc4)cc3)[C@@H]2C1 | / | / | / | . | / | /
